From ChEMBL document CHEMBL5046236, “Synthesis and structure-activity relationship study of new biaryl amide derivatives and their inhibitory effects against hepatitis C virus” (Eur J Med Chem, 2022)

Tests used:
Hepatitis C virus = assay: Antiviral activity against Hepatitis C virus infected in human Huh7.5 cells assessed as inhibition of viral replication incubated for 72 hrs by qRT-PCR analysis; type: functional, organism-based, Hepacivirus hominis; settings: Huh7.5, 72 h
Huh-7.5 = assay: Cytotoxicity against human Huh7.5 cells assessed as inhibition of cell growth measured after 96 hrs by MTT assay; type: toxicity, cell-based; settings: huh-7.5, 96 h
Outline: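 Huh7.5 cells in DMEM with 10% heat-inactivated FBS, seeded at 3.0 × 10⁴ cells/cm²; after 24 h, fresh medium with compound added (DMSO stocks, eight 1:5 serial dilutions).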

[1] = Selectivity index, ratio of CC50 for cytotoxicity against human Huh7.5 cells to EC50 for antiviral activity against Hepatitis C virus infected in human Huh7.5 cells; type: toxicity, cell-based; settings: read-out: Ratio CC50/EC50
[2] = target: DNA dC->dU-editing enzyme APOBEC-3G (Homo sapiens) (UniProt Q9HC16); assay: Inhibition of Vif-mediated human A3G degradation in HEK-293T cells cotransfected with hA3G and Vif at 20 uM by western blot analysis relative to control; type: cell-based
Outline: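 293T cells cotransfected with hA3G and Vif expression vectors, then treated with compounds at 20 μM; MG132 proteasome inhibitor as positive control, DMSO-treated cells as comparator for hA3G degradation.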

Sequence of DNA dC->dU-editing enzyme APOBEC-3G (Homo sapiens) (Q9HC16 whole entry): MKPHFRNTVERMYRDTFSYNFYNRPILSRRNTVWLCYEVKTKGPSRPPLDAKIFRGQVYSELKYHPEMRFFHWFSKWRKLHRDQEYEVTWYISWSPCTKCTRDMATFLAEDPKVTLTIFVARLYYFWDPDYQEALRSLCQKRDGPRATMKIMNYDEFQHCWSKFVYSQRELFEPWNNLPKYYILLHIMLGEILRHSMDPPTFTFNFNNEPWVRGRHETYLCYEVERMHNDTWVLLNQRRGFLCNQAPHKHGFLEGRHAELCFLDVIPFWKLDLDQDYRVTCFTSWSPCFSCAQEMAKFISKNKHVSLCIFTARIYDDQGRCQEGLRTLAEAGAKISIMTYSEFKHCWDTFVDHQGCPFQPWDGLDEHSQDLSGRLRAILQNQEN

## CN1CCN(Cc2ccc(NC(=O)c3ccc(OCCCCCl)c([N+](=O)[O-])c3)cc2C(F)(F)F)CC1
Hepatitis C virus
  EC50: 0.1 µM
Huh-7.5
  CC50: 3.74 µM
[1]
  selectivity ratio: 37

## COc1ccc(C(=O)Nc2ccc(N(C)C)cc2)cc1[N+](=O)[O-]
Hepatitis C virus
  EC50: 4.07 µM
Huh-7.5
  CC50: 88.2 µM
[1]
  selectivity ratio: 22
[2]
  inhibition: > 50%

## COc1ccc(NC(=O)c2ccc(OCCCCl)c([N+](=O)[O-])c2)cc1
Hepatitis C virus
  EC50: 2.39 µM
Huh-7.5
  CC50: 39.7 µM
[1]
  selectivity ratio: 17
[2]
  inhibition: < 25%

## COc1ccc(NC(=O)c2ccc(OC(C)C)c([N+](=O)[O-])c2)cc1
Hepatitis C virus
  EC50: 2.86 µM
Huh-7.5
  CC50: 23.4 µM
[1]
  selectivity ratio: 8
[2]
  inhibition: < 25%

## COc1ccc(C(=O)Nc2cc(OC)c(OC)c(OC)c2)cc1NC(=O)C(C)Br (centres undefined)
Hepatitis C virus
  EC50: 2.1 µM
Huh-7.5
  CC50: 15 µM
[1]
  selectivity ratio: 7

## CCC(=O)Nc1cc(C(=O)Nc2ccc(-c3cc4ccccc4[nH]3)cc2)ccc1OC
Hepatitis C virus
  EC50: 7.41 µM
Huh-7.5
  CC50: 65.6 µM
[1]
  selectivity ratio: 9
[2]
  inhibition: > 50%

## CCC(=O)Nc1cc(C(=O)Nc2ccc(OC)cc2)ccc1OCCCN(C)C
Hepatitis C virus
  EC50: > 22.2 µM
Huh-7.5
  CC50: 154 µM
[2]
  inhibition: > 50%

## CN1CCN(Cc2ccc(NC(=O)c3ccc(OCCCCl)c(N)c3)cc2C(F)(F)F)CC1
Hepatitis C virus
  EC50: 1.18 µM
Huh-7.5
  CC50: 12.9 µM
[1]
  selectivity ratio: 10.9

## COc1ccc(NC(=O)c2ccc(OCCCN(C)C)c(N)c2)cc1
[2]
  inhibition: < 25%

## COc1ccc(NC(=O)c2ccc(OCCCN3CCN(C)CC3)c([N+](=O)[O-])c2)cc1
[2]
  inhibition: < 25%

## CCC(=O)Nc1cc(C(=O)Nc2ccc(CN3CCN(C)CC3)c(C(F)(F)F)c2)ccc1OC
Hepatitis C virus
  EC50: 1.48 µM
Huh-7.5
  CC50: 35.3 µM
[1]
  selectivity ratio: 24
[2]
  inhibition: > 50%

## COc1ccc(NC(=O)c2ccc(OCCCN(C)C)c([N+](=O)[O-])c2)cc1
Hepatitis C virus
  EC50: 8.96 µM
Huh-7.5
  CC50: 126 µM
[1]
  selectivity ratio: 14
[2]
  inhibition: < 25%

## CCC(=O)Nc1cc(C(=O)Nc2ccc(CN3CCN(C)CC3)cc2)ccc1OC
Hepatitis C virus
  EC50: > 22.2 µM
Huh-7.5
  CC50: > 200 µM
[2]
  inhibition: 25%

## CN1CCN(Cc2ccc(NC(=O)c3ccc(OCCCCl)c(C(F)(F)F)c3)cc2C(F)(F)F)CC1
Hepatitis C virus
  EC50: 0.13 µM
Huh-7.5
  CC50: 13.4 µM
[1]
  selectivity ratio: 99.6

## CCC(=O)Nc1cc(C(=O)Nc2ccc(N(C)C)cc2)ccc1OC(C)C
Hepatitis C virus
  EC50: 6.03 µM
Huh-7.5
  CC50: 80.6 µM
[1]
  selectivity ratio: 13

## CCC(=O)Nc1cc(C(=O)Nc2ccc(OC)cc2)ccc1OC(C)C
Hepatitis C virus
  EC50: 1.1 µM
Huh-7.5
  CC50: 113 µM
[1]
  selectivity ratio: 103
[2]
  inhibition: < 25%

## CCC(=O)Nc1cc(C(=O)Nc2ccc(CN3CCN(C)CC3)c(C(F)(F)F)c2)ccc1OCCCCl
Hepatitis C virus
  EC50: 0.22 µM
Huh-7.5
  CC50: 7.87 µM
[1]
  selectivity ratio: 36.3

## CN(C)C1CN(Cc2ccc(NC(=O)c3ccc(OCCCCl)c([N+](=O)[O-])c3)cc2C(F)(F)F)C1
Hepatitis C virus
  EC50: 0.021 µM
Huh-7.5
  CC50: 7.8 µM
[1]
  selectivity ratio: 371

## COc1ccc(NC(=O)c2ccc3c(c2)NCCO3)cc1
Hepatitis C virus
  EC50: > 22.2 µM
Huh-7.5
  CC50: 153 µM
[2]
  inhibition: < 25%

## CCC(=O)Nc1cc(C(=O)Nc2ccc(OC)cc2)ccc1OCCCN1CCOCC1
Hepatitis C virus
  EC50: > 22.2 µM
Huh-7.5
  CC50: 49.2 µM

## CN1CCN(Cc2ccc(NC(=O)c3ccc(OCCCCl)c([N+](=O)[O-])c3)cc2C#N)CC1
Hepatitis C virus
  EC50: 0.65 µM
Huh-7.5
  CC50: 15.5 µM
[1]
  selectivity ratio: 23

## CN1CCN(Cc2ccc(NC(=O)c3ccc(OCCCCCCl)c([N+](=O)[O-])c3)cc2C(F)(F)F)CC1
Hepatitis C virus
  EC50: 0.06 µM
Huh-7.5
  CC50: 2.14 µM
[1]
  selectivity ratio: 36

## CN(C)C1CCN(Cc2ccc(NC(=O)c3ccc(OCCCCl)c([N+](=O)[O-])c3)cc2C(F)(F)F)C1 (centres undefined)
Hepatitis C virus
  EC50: 0.051 µM
Huh-7.5
  CC50: 5.8 µM
[1]
  selectivity ratio: 113

## CC(C)Oc1ccc(C(=O)Nc2ccc(N(C)C)cc2)cc1[N+](=O)[O-]
Hepatitis C virus
  EC50: 3.1 µM
Huh-7.5
  CC50: 50 µM
[1]
  selectivity ratio: 16

## CCC(=O)Nc1cc(C(=O)Nc2ccc(N(C)C)cc2)ccc1OC
Hepatitis C virus
  EC50: 2.56 µM
Huh-7.5
  CC50: 171 µM
[1]
  selectivity ratio: 66
[2]
  inhibition: < 25%

## CCC(=O)Nc1cc(C(=O)Nc2ccc(OC)cc2)ccc1OC
Hepatitis C virus
  EC50: 1.3 µM
Huh-7.5
  CC50: 109 µM
[1]
  selectivity ratio: 84
[2]
  inhibition: > 50%

## O=C(Nc1ccc(CN2CCOCC2)c(C(F)(F)F)c1)c1ccc(OCCCCl)c([N+](=O)[O-])c1
Hepatitis C virus
  EC50: 0.315 µM
Huh-7.5
  CC50: 6.1 µM
[1]
  selectivity ratio: 19.3

## CC(C)Oc1ccc(C(=O)Nc2ccc(N(C)C)cc2)cc1NC(=O)C(C)Br (centres undefined)
Hepatitis C virus
  EC50: 4.34 µM
Huh-7.5
  CC50: 7.9 µM
[1]
  selectivity ratio: 2

## CCC(=O)Nc1cc(C(=O)Nc2ccc(OC)cc2)ccc1OCCCCl
Hepatitis C virus
  EC50: 7.41 µM
Huh-7.5
  CC50: 158 µM
[1]
  selectivity ratio: 21

## CC(C)Oc1ccc(C(=O)Nc2ccc(CN3CCN(C)CC3)c(C(F)(F)F)c2)cc1N
Hepatitis C virus
  EC50: 1.32 µM
Huh-7.5
  CC50: 21.6 µM
[1]
  selectivity ratio: 16

## O=C(Nc1ccc(CN2CC(C(=O)O)C2)c(C(F)(F)F)c1)c1ccc(OCCCCl)c([N+](=O)[O-])c1
Hepatitis C virus
  EC50: 4.72 µM
Huh-7.5
  CC50: > 200 µM
[1]
  selectivity ratio: > 42

## CN(C)C1CCN(Cc2ccc(NC(=O)c3ccc(OCCCCl)c([N+](=O)[O-])c3)cc2C(F)(F)F)CC1
Hepatitis C virus
  EC50: 0.38 µM
Huh-7.5
  CC50: 5.5 µM
[1]
  selectivity ratio: 14

## COc1ccc(NC(=O)c2ccc3c(c2)NC(=O)CO3)cc1
Hepatitis C virus
  EC50: 7.46 µM
Huh-7.5
  CC50: 77.3 µM
[1]
  selectivity ratio: 10
[2]
  inhibition: 25%

## CC(C)Oc1ccc(C(=O)Nc2ccc(CN3CCN(C)CC3)c(C(F)(F)F)c2)cc1NC(=O)C(C)Br (centres undefined)
Hepatitis C virus
  EC50: 0.32 µM
Huh-7.5
  CC50: 8.7 µM
[1]
  selectivity ratio: 27

## COc1ccc2c(O[C@@H]3C[C@H]4C(=O)N[C@]5(C(=O)NS(=O)(=O)C6CC6)CC5/C=C\CCCCN(C)C(=O)[C@@H]4C3)cc(-c3nc(C(C)C)cs3)nc2c1C (single isomer, unassigned)
Hepatitis C virus
  EC50: 0.008 µM
Huh-7.5
  CC50: 38 µM
[1]
  selectivity ratio: 4760

## CN1CCN(Cc2ccc(NC(=O)c3ccc(OCCCCl)c(F)c3)cc2C(F)(F)F)CC1
Hepatitis C virus
  EC50: 0.49 µM
Huh-7.5
  CC50: 8.8 µM
[1]
  selectivity ratio: 18.9

## CC1CN(Cc2ccc(NC(=O)c3ccc(OCCCCl)c([N+](=O)[O-])c3)cc2C(F)(F)F)CC(C)O1 (centres undefined)
Hepatitis C virus
  EC50: 0.174 µM
Huh-7.5
  CC50: 2.3 µM
[1]
  selectivity ratio: 13.3

## CN1CCN(Cc2ccc(NC(=O)c3ccc(OCCCCl)c(Cl)c3)cc2C(F)(F)F)CC1
Hepatitis C virus
  EC50: 0.58 µM
Huh-7.5
  CC50: 4.1 µM
[1]
  selectivity ratio: 7

## CC1CCN(c2ccc(NC(=O)c3ccc(OCCCCl)c([N+](=O)[O-])c3)cn2)CC1
Hepatitis C virus
  EC50: 0.64 µM
Huh-7.5
  CC50: 9.2 µM
[1]
  selectivity ratio: 14.4

## CCCOc1ccc(C(=O)Nc2ccc(OC)cc2)cc1[N+](=O)[O-]
[2]
  inhibition: < 25%

## CN1CCN(Cc2ccc(NC(=O)c3ccc(OCCCCl)c(S(N)(=O)=O)c3)cc2C(F)(F)F)CC1
Hepatitis C virus
  EC50: 1.14 µM
Huh-7.5
  CC50: 5.47 µM
[1]
  selectivity ratio: 6.2

## CCC[C@H](NC(=O)[C@@H]1[C@H]2CCC[C@H]2CN1C(=O)[C@@H](NC(=O)[C@@H](NC(=O)c1cnccn1)C1CCCCC1)C(C)(C)C)C(=O)C(=O)NC1CC1
Huh-7.5
  CC50: 23.7 µM

## CCC(=O)Nc1cc(C(=O)Nc2ccc(CN3CCN(C)CC3)c(C(F)(F)F)c2)ccc1OC(C)C
Hepatitis C virus
  EC50: 0.3 µM
Huh-7.5
  CC50: 15.3 µM
[1]
  selectivity ratio: 51

## CC(C)Oc1ccc(C(=O)Nc2ccc(N(C)C)cc2)cc1N
Hepatitis C virus
  EC50: 7.41 µM
Huh-7.5
  CC50: 72.1 µM
[1]
  selectivity ratio: 10

## CN1CCN(Cc2ccc(NC(=O)c3ccc(OCCCl)c([N+](=O)[O-])c3)cc2C(F)(F)F)CC1
Hepatitis C virus
  EC50: 0.044 µM
Huh-7.5
  CC50: 9.04 µM
[1]
  selectivity ratio: 204

## CCC(=O)Nc1cc(C(=O)Nc2ccc(N3CCN(C)CC3)cc2)ccc1OC
Hepatitis C virus
  EC50: > 22.2 µM
Huh-7.5
  CC50: > 200 µM

## COc1ccc(NC(=O)c2ccc(OCCCN3CCN(C)CC3)c(N)c2)cc1
[2]
  inhibition: < 25%
